Data published in ChEMBL document CHEMBL4673335, “Store-Operated Calcium Entry as a Therapeutic Target in Acute Pancreatitis: Discovery and Development of Drug-Like SOCE Inhibitors” (J Med Chem, 2020).
Calls of active or inactive are those of the source. The calls are words filed in the database; no cut-off is given here.

Assays:
[1] = target: T1, ORAI1/STIM1 (Homo sapiens) (UniProt Q96D31+Q13586); test: Inhibition of STIM1/Orai1 (unknown origin) expressed in HEK293 cells assessed as reduction in tBHQ-induced calcium response at 10 uM relative to control; format: cell-based
T1 sequence (Q13586 23-685 partner limits assumed): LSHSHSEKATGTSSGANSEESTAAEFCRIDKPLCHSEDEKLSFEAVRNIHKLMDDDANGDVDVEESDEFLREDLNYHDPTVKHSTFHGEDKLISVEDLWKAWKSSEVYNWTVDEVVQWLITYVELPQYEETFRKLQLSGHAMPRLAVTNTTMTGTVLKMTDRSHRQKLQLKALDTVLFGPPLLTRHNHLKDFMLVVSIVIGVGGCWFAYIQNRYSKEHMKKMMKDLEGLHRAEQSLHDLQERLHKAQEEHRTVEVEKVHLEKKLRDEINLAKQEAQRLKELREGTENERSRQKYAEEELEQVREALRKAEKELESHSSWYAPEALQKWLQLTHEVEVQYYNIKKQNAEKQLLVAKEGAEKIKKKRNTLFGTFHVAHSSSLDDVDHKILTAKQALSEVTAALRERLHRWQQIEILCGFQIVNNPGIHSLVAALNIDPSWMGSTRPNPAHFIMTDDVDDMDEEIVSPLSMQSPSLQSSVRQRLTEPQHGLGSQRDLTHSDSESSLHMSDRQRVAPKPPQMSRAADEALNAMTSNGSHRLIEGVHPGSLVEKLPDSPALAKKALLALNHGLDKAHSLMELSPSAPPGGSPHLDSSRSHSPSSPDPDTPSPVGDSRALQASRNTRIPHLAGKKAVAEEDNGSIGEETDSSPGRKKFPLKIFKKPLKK
T1 sequence (Q96D31 whole entry): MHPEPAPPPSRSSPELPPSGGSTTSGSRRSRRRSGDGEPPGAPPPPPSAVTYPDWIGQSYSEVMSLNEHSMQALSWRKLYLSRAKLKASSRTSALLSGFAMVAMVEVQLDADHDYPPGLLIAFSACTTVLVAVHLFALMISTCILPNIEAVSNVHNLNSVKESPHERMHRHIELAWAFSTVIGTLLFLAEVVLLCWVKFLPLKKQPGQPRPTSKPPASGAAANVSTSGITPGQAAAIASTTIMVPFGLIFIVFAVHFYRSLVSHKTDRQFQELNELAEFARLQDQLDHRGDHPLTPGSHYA
Procedure, shortened: (§1)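 HEK cells, calcium imaging by fluorescence microscopy. Ca2+ added after 600 s and intracellular levels recorded. Traces averaged over 200 cells, then scored as AUC, peak amplitude and slope of the Ca2+ rise versus untreated control. Compound working solutions diluted from a 50 mM DMSO stock to 0.1% DMSO in physiologic buffer.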

ORAI1/STIM1 = ORAI1/STIM1 (Homo sapiens, UniProt Q13586+Q96D31); test: Inhibition of STIM1/Orai1 (unknown origin) expressed in HEK293 cells assessed as reduction in tBHQ-induced calcium response; format: cell-based
Sequence of ORAI1/STIM1 (Q96D31 whole entry): as above
Sequence of ORAI1/STIM1 (Q13586 whole entry): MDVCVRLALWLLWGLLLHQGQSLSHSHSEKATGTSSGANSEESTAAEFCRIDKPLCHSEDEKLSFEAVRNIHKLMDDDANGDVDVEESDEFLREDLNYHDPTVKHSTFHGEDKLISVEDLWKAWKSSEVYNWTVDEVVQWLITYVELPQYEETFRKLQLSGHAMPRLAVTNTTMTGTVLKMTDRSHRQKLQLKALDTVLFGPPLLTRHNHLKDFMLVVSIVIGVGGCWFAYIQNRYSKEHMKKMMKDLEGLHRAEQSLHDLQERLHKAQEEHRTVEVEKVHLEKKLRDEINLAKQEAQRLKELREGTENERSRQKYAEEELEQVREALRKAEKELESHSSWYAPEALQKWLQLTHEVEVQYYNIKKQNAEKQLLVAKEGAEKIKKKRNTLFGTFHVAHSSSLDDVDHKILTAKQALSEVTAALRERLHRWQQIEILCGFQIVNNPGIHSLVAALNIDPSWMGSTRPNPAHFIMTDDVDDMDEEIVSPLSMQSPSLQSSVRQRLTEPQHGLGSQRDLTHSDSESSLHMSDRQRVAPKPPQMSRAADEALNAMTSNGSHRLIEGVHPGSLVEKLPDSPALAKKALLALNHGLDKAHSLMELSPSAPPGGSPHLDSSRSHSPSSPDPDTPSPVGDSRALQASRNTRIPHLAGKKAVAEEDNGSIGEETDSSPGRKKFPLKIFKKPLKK

HEK293 [2] = test: Cytotoxicity in HEK293 cells assessed as cell viability at 50 uM after 72 hrs by MTT assay; format: cell-based; settings: human, hek293, 72 h
Procedure, shortened: (§2)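 MTT viability in HEK cells after 72 h treatment at 50 μM, with or without 100 μM uridine. MTT at 0.25 mg/mL final for 60 min at 37 °C, solubilized in isopropyl alcohol/HCl (1 M), absorbance read at 570 nm. Mean ± SEM, Student t-test against control.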

HEK293 [3] = test: Cytotoxicity in HEK293 cells assessed as cell viability at 50 uM after 72 hrs in presence of excess uridine by MTT assay; format: cell-based; settings: human, hek293, 72 h; procedure, shortened: as §2
[4] = target: T1, ORAI1/STIM1 (Homo sapiens); test: Activation of STIM1/Orai1 (unknown origin) expressed in HEK293 cells assessed as increase in tBHQ-induced calcium response by measuring increase in peak amplitude of calcium entry at 10 uM relative to control; format: cell-based; settings: filed as opener, dose 3.0 µM, in the assay text read “at 3 uM” for “at 10 uM”; procedure, shortened: as §1
[5] = target: T1, ORAI1/STIM1 (Homo sapiens); test: Activation of STIM1/Orai1 (unknown origin) expressed in HEK293 cells assessed as increase in tBHQ-induced calcium response by measuring increase in AUC of calcium entry at 10 uM relative to control; format: cell-based; settings: filed as opener, dose 3.0 µM, in the assay text read “at 3 uM” for “at 10 uM”; procedure, shortened: as §1
[6] = target: T1, ORAI1/STIM1 (Homo sapiens); test: Inhibition of STIM1/Orai1 (unknown origin) expressed in HEK293 cells assessed as reduction in tBHQ-induced calcium response by measuring decrease in calcium entry AUC at 10 uM relative to control; format: cell-based; procedure, shortened: as §1
[7] = target: T1, ORAI1/STIM1 (Homo sapiens); test: Inhibition of STIM1/Orai1 (unknown origin) expressed in HEK293 cells assessed as reduction in tBHQ-induced calcium response by measuring decrease in peak amplitude of calcium entry at 10 uM relative to control; format: cell-based; procedure, shortened: as §1
[8] = target: T1, ORAI1/STIM1 (Homo sapiens); test: Inhibition of STIM1/Orai1 (unknown origin) expressed in HEK293 cells assessed as reduction in tBHQ-induced calcium response by measuring decrease in slope of calcium entry at 10 uM relative to control; format: cell-based; procedure, shortened: as §1
[9] = Thermodynamic aqueous solubility; format: physicochemical; settings: read-out: Therm_solubility
Procedure, shortened: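 About 3 mg compound in 3 mL deionized water, vortexed, sonicated 5 min, then shaken overnight at 25 °C. Filtered through a 0.22 μm membrane, DMSO added, diluted about 1:10 in water. Quantified by LC–UV against DMSO standard solutions.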

[10] = Metabolic stability in mouse liver microsomes assessed as compound remaining after 1 hr; format: ADME, Microsome; settings: read-out: Stabilty
Procedure, shortened: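 Pooled male CD-1 mouse liver microsomes (20 mg/mL protein stock), NADPH-activated. Substrate at 5 μM. Residual parent measured after 1 h incubation.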

HEK293 [11] = test: Cytotoxicity in HEK293 cells assessed as cell viability at 10 uM after 24 hrs by MTT assay; format: cell-based; settings: human, hek293, 24 h
Procedure, shortened: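 MTT viability assay. HEK cells seeded at 20,000 per well, treated 24 h after plating for a further 24 h. MTT at 0.25 mg/mL final for 60 min at 37 °C. Crystals dissolved in isopropyl alcohol/HCl (1 M), absorbance read at 570 nm. Compounds diluted to 0.1% DMSO in culture medium.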

[12] = dose 3.0 µM, in the assay text read “at 3 uM” for “at 10 uM”

Q: For `COc1ccc(OC)c(-c2ccc(-n3cc(-c4ccccn4)nn3)cc2)c1`, which inhibition ([1]; dose 10.0 µM) is on record?
A: 0%

Q: Which inhibition ([1]; dose 10.0 µM) does the source give for `COc1cc(OC)cc(-c2ccc(-c3cn(-c4cccc(C(=O)O)c4)nn3)cc2)c1` here?
A: 75.4%

Q: With `COc1ccc(OC)c(-c2ccc(-c3cn(-c4ccncc4)nn3)cc2)c1` as the compound, how does the inhibition ([1]; dose 10.0 µM) read?
A: -1.7%

Q: For `COc1cccc(-c2ccc(-n3cc(-c4cccc(C(=O)O)c4)nn3)cc2)c1`, which IC50 (ORAI1/STIM1) is on record?
A: 0.807 µM

Q: What about the Activity (HEK293 [2]) of the same compound?
A: Non-Toxic

Q: What about the Activity (HEK293 [3]) of the same compound?
A: Non-Toxic

Q: Which inhibition ([1]; dose 10.0 µM) does the source give for `COc1ccc(-c2ccc(-c3cn(-c4cccc(C(=O)O)c4)nn3)cc2)cc1OC` here?
A: 39.6%

Q: Which inhibition ([1]; dose 10.0 µM) does the source give for `COC(=O)c1cc(-n2cc(-c3ccc(-c4cc(OC)ccc4OC)cc3)nn2)ccn1` here?
A: 73.5%

Q: Which Activity (HEK293 [2]) does the source give for `O=C(Nc1ccc(-n2nc(C(F)(F)F)cc2C(F)(F)F)cc1)c1ccncc1F` here?
A: Toxic

Q: And the Activity (HEK293 [3])?
A: Toxic

Q: With `CSc1cccc(-c2ccc(-c3cn(-c4cccc(C(=O)O)c4)nn3)cc2)c1` as the compound, how does the inhibition ([1]; dose 10.0 µM) read?
A: 0%

Q: Which Activity [4] does the source give for `COc1cccc(OC)c1-c1ccc(-c2cn(-c3cccc(C(=O)O)c3)nn2)cc1` here?
A: Active

Q: What about the Activity [5] of the same compound?
A: Active

Q: What does the source list for `COc1cc(OC)cc(-c2ccc(-n3cc(-c4cccc(C(=O)O)c4)nn3)cc2)c1`?
A: inhibition [1, 12]: 73.8%; inhibition [6]: Active; inhibition [7]: Active; inhibition [8]: Active

Q: Which inhibition ([1]; dose 10.0 µM) does the source give for `O=C(O)c1cccc(-c2cn(-c3ccc(-c4ccc5c(c4)OCO5)cc3)nn2)c1` here?
A: 67.3%

Q: With `O=C(O)c1cccc(-c2cn(-c3ccc(-c4cccc(O)c4)cc3)nn2)c1` as the compound, how does the inhibition [1, 12] read?
A: 0%

Q: Which inhibition [1, 12] does the source give for `COc1ccc(-c2ccc(-n3cc(-c4cccc(C(=O)O)c4)nn3)cc2)cc1OC` here?
A: 54.3%

Q: For `COc1cc(OC)cc(-c2ccc(-n3cc(-c4cccc(C(=O)[O-])c4)nn3)cc2)c1.[Na+]`, which solubility thermodynamic [9] is on record?
A: 0.0187 mg/mL

Q: What about the remaining at 1 h [10] of the same compound?
A: 92%

Q: For `COc1ccccc1-c1ccc(-n2cc(-c3cccc(C(=O)O)c3)nn2)cc1`, which inhibition ([1]; dose 10.0 µM) is on record?
A: 45.9%

Q: For `CSc1cccc(-c2ccc(-n3cc(-c4cccc(C(=O)O)c4)nn3)cc2)c1`, which inhibition [1, 12] is on record?
A: 23.6%

Q: For `O=C(O)c1cccc(-n2cc(-c3ccc(-c4ccc5c(c4)OCO5)cc3)nn2)c1`, which inhibition ([1]; dose 10.0 µM) is on record?
A: 0%

Q: What does the source list for `COc1ccc(F)c(-c2ccc(-n3cc(-c4cccc(C(=O)O)c4)nn3)cc2)c1` [listing 1 of 2 here]?
A: Activity (HEK293 [11]): 91.1%; IC50 (ORAI1/STIM1): 0.361 µM; Activity (HEK293 [2]): Non-Toxic; Activity (HEK293 [3]): Non-Toxic

Q: Which inhibition ([1]; dose 10.0 µM) does the source give for `COc1ccc(OC)c(-c2ccc(-c3cn(-c4cccnc4)nn3)cc2)c1` here?
A: 1.2%

Q: Which inhibition ([1]; dose 10.0 µM) does the source give for `COc1ccc(F)c(-c2ccc(-n3cc(-c4cccc(C(=O)O)c4)nn3)cc2)c1` [listing 2 of 2 here] here?
A: 74.7%

Q: And the inhibition [6]?
A: Active

Q: And the inhibition [7]?
A: Active

Q: And the inhibition [8]?
A: Active

Q: Which inhibition ([1]; dose 10.0 µM) does the source give for `COc1ccc(-c2ccc(-c3cn(-c4cccc(C(=O)O)c4)nn3)cc2)c(OC)c1` here?
A: 53%

Q: Which inhibition ([1]; dose 10.0 µM) does the source give for `COc1ccc(OC)c(-c2ccc(-c3cn(-c4cccc(C(=O)O)c4)nn3)cc2)c1` here?
A: 87.8%

Q: And the Activity (HEK293 [11])?
A: 71.8%

Q: And the IC50 (ORAI1/STIM1)?
A: 1.79 µM

Q: What about the inhibition [6] of the same compound?
A: Active

Q: And the inhibition [7]?
A: Active

Q: Which results are given for `COc1ccc(F)c(-c2ccc(-c3cn(-c4cccc(C(=O)O)c4)nn3)cc2)c1`?
A: inhibition ([1]; dose 10.0 µM): 88.9%; Activity (HEK293 [11]): 92.3%; IC50 (ORAI1/STIM1): 0.866 µM; inhibition [6]: Active; inhibition [7]: Active; inhibition [8]: Active

Q: With `COc1ccccc1-c1ccc(-c2cn(-c3cccc(C(=O)O)c3)nn2)cc1` as the compound, how does the inhibition [1, 12] read?
A: 12%

Q: Which results are given for `O=C(O)c1cccc(-c2cn(-c3ccc(-c4ccc5c(c4)OCCO5)cc3)nn2)c1`?
A: inhibition ([1]; dose 10.0 µM): 77.5%; inhibition [6]: Active; inhibition [7]: Active; inhibition [8]: Active
